The source of these data is ChEMBL document CHEMBL5380775, “Visible-Light-Controlled Histone Deacetylase Inhibitors for Targeted Cancer Therapy” (J Med Chem, 2023).

Data set [1] concerns the target T1, Histone deacetylase 1 (Homo sapiens, UniProt Q13547). The data set is described as follows: Inhibition of human recombinant HDAC1 using Boc-Lys(Ac)-AMC as substrate incubated for 1 hrs in presence of illumination with 550 nm light by fluorescence based assay.
Data set [2] can be described thus: Stability of compound in DMSO assessed as half life at 25 to 50 uM in presence of illumination with 380 to 550 nm light. The data set is classed as physicochemical. The conditions noted are these: dose 25-50 µM. The gist of the method:
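Solutions of 25–50 μM in DMSO illuminated 2 min at the cis-forming wavelength. Absorbance then followed at fixed intervals in the dark at room temperature, at the wavelength of largest isomer difference. Half-life from an exponential-decay fit.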

The target of data set [3] is T1, Histone deacetylase 1. Description: Inhibition of human recombinant HDAC1 using Boc-Lys(Ac)-AMC as substrate at 0.003 to 10 uM incubated for 1 hrs in presence of illumination with 550 nm light by fluorescence based assay. The conditions noted are these: dose 0.003-10 µM. The gist of the method:
(§1)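 Recombinant human HDAC1 at 8 ng/well with Boc-Lys(Ac)-AMC 15 μM in Tris buffer pH 8 with 0.1 mg/mL BSA. Compound 10 μM to 3 nM, 1 h at room temperature. Dark: stocks heated to 60 or 80 °C. Light: stocks preilluminated 3 min, then continuous 550 nm at 6 mW/cm². […] Fluorescence ex 380/em 460 nm, blank-subtracted.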

Data set [4] concerns the target T1, Histone deacetylase 1. Description: Inhibition of human recombinant HDAC1 using Boc-Lys(Ac)-AMC as substrate incubated for 1 hrs in dark by fluorescence based assay.
The target in data set [5] is T1, Histone deacetylase 1. The data set is described as follows: Inhibition of human recombinant HDAC1 using Boc-Lys(Ac)-AMC as substrate at 0.003 to 10 uM incubated for 1 hrs in dark by fluorescence based assay. The conditions noted are these: dose 0.003-10 µM. In short, it runs like this: as §1
The target in data set [6] is T1, Histone deacetylase 1. Description: Inhibition of human recombinant HDAC1 using Boc-Lys(Ac)-AMC as substrate incubated for 1 hrs in presence of illumination with 420 nm light by fluorescence based assay.
Data set [7] concerns HeLa. Description: Anticancer activity against human HeLa cells assessed as reduction in cell viability upto 100 uM incubated for 48 hrs in dark by MTS assay. The data set is classed as functional, cell-based. The gist of the method: (§2)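 HeLa cells in DMEM with 10% FBS, seeded at 5 × 10³ cells/well 24 h before treatment. Dark stocks heated to 60 or 80 °C. Light stocks preilluminated 3 min at 380 nm (11 mW/cm²). Stocks diluted in DMEM to 20× final, final DMSO 0.5%. Exposure 24 or 48 h. MTS read 2 h at 37 °C, absorbance 490 nm; % of nontreated cells.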

Data set [8] deals with Histone deacetylase (Homo sapiens) (UniProt Q13547+O15379+Q9UBN7+Q92769+Q9UQL6+Q8WUI4+Q9BY41+Q96DB2+P56524+Q9UKV0+Q969S8). The data set is described as follows: Inhibition of HDAC in human HeLa cells at 50 uM incubated for 3 hrs by fluorescence based analysis. Type of data set: cell-based. The gist of the method: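 Live-cell HDAC assay: HeLa in DMEM/10% FBS, 15 × 10³ cells/well, seeded 24 h before. Compound added at 50 μM final, either heat-relaxed to trans (60 or 80 °C, dark) or LED-illuminated 3 min. Boc-Lys(Ac)-AMC substrate at 100 μM final, 3 h at 37 °C. […] Fluorescence ex 380/em 460 nm. Activity as % of untreated cells after no-substrate blank subtraction.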

The test system of data set [9] is KG-1. Description: Cytotoxicity against human KG-1 cells assessed as reduction in cell viability at 50 uM incubated for 48 hrs in dark condition by celltiter glo assay. The data set is classed as functional, cell-based. The gist of the method: (§3)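 KG1 suspension cells grown in IMDM with 20% FBS, 1 × 10⁴ cells/well. Dark stocks heated to 60 or 80 °C; light stocks preilluminated 3 min at 380 or 550 nm. Exposure 50 μM for 48 h. CellTiter-Glo added, 10 min at room temperature, luminescence read; % of nontreated cells.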

Data set [10] relates to HT-29. Description: Cytotoxicity against human HT-29 cells assessed as reduction in cell viability at 50 uM incubated for 48 hrs in presence of illumination with 550 nm light by MTS assay. Type of data set: functional, cell-based. The gist of the method: (§4)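 HT29 and MCF7 cells in DMEM with 10% FBS, seeded at 1 × 10⁴ cells/well; compound added 24 h later. Dark stocks heated to 60 or 80 °C; light stocks preilluminated 3 min at 380 or 550 nm. Tested at 50 μM, final DMSO 0.5%, for 48 h. MTS read 2 h at 37 °C, absorbance 490 nm; viability as % of nontreated cells.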

Data set [11] relates to MCF7. Description: Cytotoxicity against human MCF7 cells assessed as reduction in cell viability at 50 uM incubated for 48 hrs in presence of illumination with 380 nm light by MTS assay. Type of data set: functional, cell-based. The gist of the method: as §4
Data set [12] is described as follows: Stability of the compound assessed as half life in DMEM by HPLC analysis. Type of data set: physicochemical. In short, it runs like this: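 10 mM DMSO stock illuminated 2 min (LED array plate at maximum power, e.g. 380 nm at 11 mW/cm²), then diluted to 10 μM in DMEM with 0.1% DMSO. Kept at 37 °C in an incubator in the dark; samples taken at fixed intervals and analysed by HPLC. Cis thermal half-life obtained by fitting the decay to an exponential function.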

Data set [13] concerns HT-29. Description: Cytotoxicity against human HT-29 cells assessed as reduction in cell viability at 50 uM incubated for 48 hrs in presence of illumination with 380 nm light by MTS assay. The data set is classed as functional, cell-based. In short, it runs like this: as §4
Data set [14] concerns MCF7. Description: Cytotoxicity against human MCF7 cells assessed as reduction in cell viability at 50 uM incubated for 48 hrs in dark condition by MTS assay. The data set is classed as functional, cell-based. In short, it runs like this:
as §4

Data set [15] relates to MCF7. Description: Cytotoxicity against human MCF7 cells assessed as reduction in cell viability at 50 uM incubated for 48 hrs in presence of illumination with 550 nm light by MTS assay. The data set is classed as functional, cell-based. In short, it runs like this:
as §4

Data set [16] relates to KG-1. The data set is described as follows: Cytotoxicity against human KG-1 cells assessed as reduction in cell viability at 50 uM incubated for 48 hrs in presence of illumination with 550 nm light by celltiter glo assay. The data set is classed as functional, cell-based. The gist of the method: as §3
Data set [17] concerns HT-29. The data set is described as follows: Cytotoxicity against human HT-29 cells assessed as reduction in cell viability at 50 uM incubated for 48 hrs in dark condition by MTS assay. Type of data set: functional, cell-based. In short, it runs like this: as §4
Data set [18] concerns KG-1. The data set is described as follows: Cytotoxicity against human KG-1 cells assessed as reduction in cell viability at 50 uM incubated for 48 hrs in presence of illumination with 380 nm light by celltiter glo assay. The data set is classed as functional, cell-based. The gist of the method:
as §3

Data set [19] has as its system HeLa. Description: Anticancer activity against human HeLa cells assessed as inhibition of cell growth incubated for 48 hrs in dark by MTS assay. The data set is classed as functional, cell-based. In short, it runs like this:
as §2

The nature of data set [20]: Stability of the compound assessed as half life in buffer. Type of data set: physicochemical.
Data set [21] addresses T1, Histone deacetylase 1. The data set is described as follows: Inhibition of human recombinant HDAC1 using Boc-Lys(Ac)-AMC as substrate incubated for 1 hrs in presence of illumination with 380 nm light by fluorescence based assay.
Data set [22] relates to HeLa. The data set is described as follows: Anticancer activity against human HeLa cells assessed as inhibition of cell growth incubated for 48 hrs in presence of illumination with 380 nm light by MTS assay. The data set is classed as functional, cell-based. In short, it runs like this: as §2
Data set [23] deals with HeLa. The data set is described as follows: Anticancer activity against human HeLa cells assessed as inhibition of cell growth incubated for 24 hrs in dark condition by MTS assay. The data set is classed as functional, cell-based. The gist of the method: as §2
Setting [24] is: in the assay text read “380 nm light” for “550 nm light”.

Active and inactive are the calls of the source. The calls are words filed in the database; no cut-off is given here.

T1 sequence (Q13547 whole entry): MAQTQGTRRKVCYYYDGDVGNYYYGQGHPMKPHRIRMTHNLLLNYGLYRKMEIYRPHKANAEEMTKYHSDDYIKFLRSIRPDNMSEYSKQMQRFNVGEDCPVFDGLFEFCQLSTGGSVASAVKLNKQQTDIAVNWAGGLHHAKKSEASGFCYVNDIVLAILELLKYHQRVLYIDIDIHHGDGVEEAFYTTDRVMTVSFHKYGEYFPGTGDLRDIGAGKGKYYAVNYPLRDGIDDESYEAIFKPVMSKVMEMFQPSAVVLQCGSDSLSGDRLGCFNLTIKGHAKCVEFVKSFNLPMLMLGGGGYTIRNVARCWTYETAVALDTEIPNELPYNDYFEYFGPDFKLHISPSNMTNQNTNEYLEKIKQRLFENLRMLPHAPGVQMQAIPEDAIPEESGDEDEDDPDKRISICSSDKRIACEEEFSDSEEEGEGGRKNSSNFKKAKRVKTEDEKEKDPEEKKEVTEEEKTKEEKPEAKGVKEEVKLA

Turning to `COc1cc(Cl)c(/N=N/c2c(Cl)cc(C(=O)Nc3ccccc3N)cc2Cl)c(Cl)c1`, the inhibition entry in [1], in data set [3], in [4] and in data set [5] was “inactive” each time. Further, the half-life at up to 50 µM in [2] was 8.3 h.
With `COc1cc(Cl)c(/N=N/c2c(Cl)cc(/C=C/C(=O)Nc3ccccc3N)cc2Cl)c(Cl)c1`, the half-life at up to 50 µM in data set [2] was 13.8 h. Also, the inhibition result in [5] was “inactive”.
Regarding `COc1cc(F)c(/N=N/c2c(F)cc(/C=C/C(=O)NO)cc2F)c(F)c1`, the half-life at up to 50 µM in [2] is 218 h.
Consider `CN(C)c1cc(Cl)c(/N=N/c2c(Cl)cc(/C=C/C(=O)Nc3ccccc3N)cc2Cl)c(Cl)c1`, for which, in data set [2], the half-life at up to 50 µM was determined as 0.135 h. Also, the IC50 in [6] came to 5000 nM.
In the case of `COc1ccc(/N=N/c2ccc(/C=C/C(=O)Nc3ccccc3N)cc2)cc1`, the result in data set [7], in [9], in [14] and in data set [17] was inactive. Moreover, the inhibition entry in [8] was “Active”. Also, the half-life at up to 50 µM in data set [2] was 3.1 h. Besides, the outcome in data set [10] (setting [24]), in data set [11], in data set [13], in [15], in data set [16] and in data set [18] was Active. In addition, the half-life in data set [12] was found to be 0.667 h.
For the molecule `COc1ccc(/N=N/c2ccc(C(=O)Nc3ccccc3N)cc2)cc1`, the inhibition entry in data set [19] is “inactive”. In data set [2], the half-life at up to 50 µM was 20.8 h.
For `COc1ccc(/N=N/c2ccc(C(=O)NO)cc2)cc1`, the half-life at up to 50 µM in [2] was 18.7 h.
Consider `COc1cc(F)c(/N=N/c2c(F)cc(/C=C/C(=O)Nc3ccccc3N)cc2F)c(F)c1`, for which the inhibition result in [8] was “Active”. Moreover, the inhibition entry in [19] is “inactive”. In addition, the outcome in [9], in data set [14] and in data set [17] was inactive. For the same molecule, the half-life at up to 50 µM in data set [2] was 223 h. For the same molecule, the result in [10], in data set [11], in data set [13], in [15], in data set [16] and in data set [18] was Active.
Take `COc1cc(F)c(/N=N/c2c(F)cc(/C=C/C(=O)Nc3ccccc3N)cc2Cl)c(Cl)c1`: in [8], the inhibition result is “Active”. In data set [19], the inhibition result was “inactive”. In addition, the result in data set [9], in data set [14] and in data set [17] was inactive. In addition, the half-life at up to 50 µM in [2] was 178 h. Besides, the outcome in data set [10], in [11], in data set [13], in data set [15], in [16] and in [18] was Active.
On to `COc1ccc(/N=N/c2ccc(/C=C/C(=O)NO)cc2)cc1`, for which the half-life at up to 50 µM in data set [2] was 2.7 h. Also, the half-life in data set [20] was 2.7 h.
Turning to `COc1cc(F)c(/N=N/c2c(F)cc(C(=O)Nc3ccccc3N)cc2F)c(F)c1`, the inhibition entry in data set [8] was “Active”. Besides, the result in data set [9], in data set [14] and in data set [17] was inactive. The half-life at up to 50 µM in [2] was 1010 h. Further, the result in [10], in data set [11], in [13], in data set [15], in data set [16] and in data set [18] was Active. For the same molecule, in [12], the half-life was 113 h.
For `COc1ccc(/N=N/c2ccc(/C=C/C(=O)Nc3ccccc3N)cc2F)c(F)c1`, the IC50 in data set [21] came to 460 nM. The inhibition entry in data set [19] and in [22] was “inactive” throughout. The half-life at up to 50 µM in data set [2] was 9.9 h.
Consider `COc1ccc(/N=N/c2ccc(/C=C/C(=O)Nc3ccccc3N)cc2Cl)c(Cl)c1`, for which the inhibition entry in data set [19] and in [22] was “inactive” throughout. The half-life at up to 50 µM in [2] is 4.3 h.
Consider `CN(C)c1cc(F)c(/N=N/c2c(F)cc(/C=C/C(=O)Nc3ccccc3N)cc2F)c(F)c1`, for which the half-life at up to 50 µM in data set [2] was 5.4 h. In data set [6], the IC50 is 1200 nM. For the same molecule, the inhibition result in [5] was “inactive”.
For the molecule `CN(C)c1ccc(/N=N/c2ccc(C(=O)Nc3ccccc3N)cc2)cc1`, in data set [2], the half-life at up to 50 µM was determined as 0.0717 h.
As to `COc1ccc(/N=N/c2ccc(/C=C/C(=O)Nc3cc(-c4cccs4)ccc3N)cc2)cc1`, the outcome in data set [7], in [9], in data set [14] and in data set [17] was inactive. In addition, the inhibition result in data set [8] was “Active”. For the same molecule, in [2], the half-life at up to 50 µM is 4.5 h. The outcome in data set [10] (setting [24]), in data set [11], in [13], in [15], in [16] and in data set [18] was Active. For the same molecule, in data set [23], the inhibition entry was “inactive”.
Take `COc1ccc(/N=N/c2ccc(CCC(=O)Nc3ccccc3N)cc2)cc1`: in data set [19], the inhibition result was “inactive”. Further, the result in [22] was inactive. Further, in data set [2], the half-life at up to 50 µM was 20.1 h.
